# Activity calls are given as the source filed them. The calls are words filed in the database; no cut-off is given here.
# Columns and labels:
# [1] = molecular target: T1, DNA topoisomerase 1 (Homo sapiens) (UniProt P11387); test: Inhibition of human recombinant DNA topoisomerase 1-mediated relaxation of supercoiled pBR322 DNA at 100 uM after 30 mins by agarose gel electrophoresis
# T1 sequence (whole entry): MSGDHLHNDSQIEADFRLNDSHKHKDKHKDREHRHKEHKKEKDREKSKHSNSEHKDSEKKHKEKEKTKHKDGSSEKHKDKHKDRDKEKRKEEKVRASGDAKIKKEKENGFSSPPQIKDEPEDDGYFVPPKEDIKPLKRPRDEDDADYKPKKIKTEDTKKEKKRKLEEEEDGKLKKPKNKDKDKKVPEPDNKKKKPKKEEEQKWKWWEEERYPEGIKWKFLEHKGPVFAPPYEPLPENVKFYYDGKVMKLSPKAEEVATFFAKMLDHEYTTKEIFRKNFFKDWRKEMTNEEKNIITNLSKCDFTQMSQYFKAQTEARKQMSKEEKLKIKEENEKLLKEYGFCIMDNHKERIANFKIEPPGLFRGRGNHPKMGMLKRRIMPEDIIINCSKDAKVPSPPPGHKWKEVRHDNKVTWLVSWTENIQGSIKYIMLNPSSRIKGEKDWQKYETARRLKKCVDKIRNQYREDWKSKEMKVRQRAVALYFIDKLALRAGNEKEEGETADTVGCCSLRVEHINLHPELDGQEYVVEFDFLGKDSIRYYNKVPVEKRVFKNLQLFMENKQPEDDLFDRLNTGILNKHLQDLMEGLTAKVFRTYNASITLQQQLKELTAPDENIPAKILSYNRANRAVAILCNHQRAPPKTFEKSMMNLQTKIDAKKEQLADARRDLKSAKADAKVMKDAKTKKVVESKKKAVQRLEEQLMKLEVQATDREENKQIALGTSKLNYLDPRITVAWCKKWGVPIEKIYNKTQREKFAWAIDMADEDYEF
# Procedure, shortened: (§1)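 Recombinant human topo I (0.4 units) with 100 ng supercoiled pBR322, 30 min at 37 °C in 10 mM Tris–HCl pH 7.9, 150 mM NaCl, 0.1% BSA, 1 mM spermidine, 5% glycerol. Compounds from 20 mM DMSO stock. Products run on 1% agarose in TAE, 15 V for 7 h, ethidium-stained, bands quantified under UV.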
# [2] = molecular target: T1, DNA topoisomerase 1 (Homo sapiens); test: Inhibition of human recombinant DNA topoisomerase 1-mediated relaxation of supercoiled pBR322 DNA at 20 uM after 30 mins by agarose gel electrophoresis; procedure, shortened: as §1
# [3] = molecular target: DNA topoisomerase 2-alpha (Homo sapiens) (UniProt P11388); test: Inhibition of human DNA topoisomerase 2alpha-mediated relaxation of supercoiled pBR322 DNA at 100 uM after 30 mins by agarose gel electrophoresis
# Procedure, shortened: (§2)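 Human topo IIα (1 unit) with 200 ng supercoiled pBR322, 30 min at 30 °C in 10 mM Tris–HCl pH 7.9, 50 mM NaCl, 50 mM KCl, 5 mM MgCl2, 1 mM EDTA, 1 mM ATP plus BSA. Products run on 1% agarose in TAE at 25 V for 4 h, ethidium-stained, supercoiled DNA quantified under UV.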
# [4] = molecular target: DNA topoisomerase 2-alpha (Homo sapiens) (UniProt P11388); test: Inhibition of human DNA topoisomerase 2alpha-mediated relaxation of supercoiled pBR322 DNA at 20 uM after 30 mins by agarose gel electrophoresis; procedure, shortened: as §2
# MCF7 = test: Cytotoxicity against human MCF7 cells after 4 days by ELISA reader assay; type: functional, cell-based; details: MCF7, 96 h
# Procedure, shortened: (§3)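 Cells grown per supplier, seeded at 2–4 × 10⁴ per well, left overnight in medium with 10% FBS at 37 °C under 5% CO₂, then exposed to compounds. WST (cell counting kit-8) reagent added for a further 4 h, absorbance read at 450 nm. IC50 from four-parameter logistic fit; mean ± S.D. of three experiments, each in triplicate.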
# DU-145 = test: Cytotoxicity against human DU145 cells after 4 days by ELISA reader assay; type: functional, cell-based; details: DU-145, 96 h; procedure, shortened: as §3
# HCT-15 = test: Cytotoxicity against human HCT15 cells after 4 days by ELISA reader assay; type: functional, cell-based; details: HCT-15, 96 h; procedure, shortened: as §3
# K562 = test: Cytotoxicity against human K562 cells after 4 days by ELISA reader assay; type: functional, cell-based; details: K562, 96 h; procedure, shortened: as §3
# HeLa = test: Cytotoxicity against human HeLa cells after 4 days by ELISA reader assay; type: functional, cell-based; details: 96 h; procedure, shortened: as §3
# Sequence of DNA topoisomerase 2-alpha (Homo sapiens) (P11388 whole entry): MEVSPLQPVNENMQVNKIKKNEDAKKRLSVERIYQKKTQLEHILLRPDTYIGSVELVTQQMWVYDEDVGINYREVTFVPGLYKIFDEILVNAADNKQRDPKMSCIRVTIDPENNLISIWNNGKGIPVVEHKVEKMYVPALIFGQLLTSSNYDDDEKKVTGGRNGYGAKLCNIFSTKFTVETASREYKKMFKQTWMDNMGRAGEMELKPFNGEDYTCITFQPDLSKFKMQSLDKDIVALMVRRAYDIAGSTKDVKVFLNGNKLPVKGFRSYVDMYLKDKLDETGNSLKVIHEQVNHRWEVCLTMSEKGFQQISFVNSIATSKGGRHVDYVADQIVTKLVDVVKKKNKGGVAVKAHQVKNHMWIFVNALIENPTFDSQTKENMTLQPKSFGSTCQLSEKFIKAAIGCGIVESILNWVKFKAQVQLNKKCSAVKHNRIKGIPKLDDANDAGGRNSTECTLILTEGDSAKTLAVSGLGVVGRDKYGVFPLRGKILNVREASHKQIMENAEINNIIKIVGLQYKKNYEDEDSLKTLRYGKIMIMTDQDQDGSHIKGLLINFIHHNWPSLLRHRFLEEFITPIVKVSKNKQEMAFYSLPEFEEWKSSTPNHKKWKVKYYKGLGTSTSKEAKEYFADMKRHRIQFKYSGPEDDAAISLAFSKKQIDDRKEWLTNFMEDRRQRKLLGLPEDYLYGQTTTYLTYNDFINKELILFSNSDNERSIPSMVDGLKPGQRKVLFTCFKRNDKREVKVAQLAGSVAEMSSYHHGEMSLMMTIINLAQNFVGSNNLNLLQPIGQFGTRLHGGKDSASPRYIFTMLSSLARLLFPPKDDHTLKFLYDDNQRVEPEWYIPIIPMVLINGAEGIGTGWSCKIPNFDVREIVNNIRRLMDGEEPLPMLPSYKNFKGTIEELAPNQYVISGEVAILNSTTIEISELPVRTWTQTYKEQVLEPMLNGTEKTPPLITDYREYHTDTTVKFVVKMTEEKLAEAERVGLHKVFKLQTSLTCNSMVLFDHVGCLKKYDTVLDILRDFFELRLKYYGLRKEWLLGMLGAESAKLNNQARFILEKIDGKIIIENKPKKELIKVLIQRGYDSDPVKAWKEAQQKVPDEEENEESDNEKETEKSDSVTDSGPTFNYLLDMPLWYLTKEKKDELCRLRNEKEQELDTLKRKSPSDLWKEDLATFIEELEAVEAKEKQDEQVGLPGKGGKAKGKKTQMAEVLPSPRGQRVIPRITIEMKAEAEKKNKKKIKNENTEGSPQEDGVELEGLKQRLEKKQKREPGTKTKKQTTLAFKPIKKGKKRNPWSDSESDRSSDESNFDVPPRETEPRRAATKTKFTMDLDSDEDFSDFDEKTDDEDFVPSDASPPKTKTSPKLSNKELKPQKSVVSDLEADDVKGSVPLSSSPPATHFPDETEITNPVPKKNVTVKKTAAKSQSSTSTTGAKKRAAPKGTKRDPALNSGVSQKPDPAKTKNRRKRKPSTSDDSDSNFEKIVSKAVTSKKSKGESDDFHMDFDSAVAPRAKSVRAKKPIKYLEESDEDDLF
SMILES,inhibition [1] [%],inhibition [2],inhibition [3] [%],inhibition [4] [%],IC50 (MCF7) [µM],IC50 (DU-145) [µM],IC50 (HCT-15) [µM],IC50 (K562) [µM],IC50 (HeLa) [µM]
Clc1cccc(-c2cc(-c3ccoc3)cc(-c3ccc(Cl)s3)n2)c1,2.1,inactive,54,50.6,2.92,23,0.95,22.1,23.7
Clc1ccc(-c2cc(-c3ccoc3)cc(-c3ccccc3Cl)n2)s1,0,inactive,49.5,37.6,7.36,16.4,1.1,15.8,19
Cc1ccsc1-c1cc(-c2ccc(Cl)o2)cc(-c2ccc(Cl)cc2)n1,5.1,inactive,59.8,40.4,15.3,21.9,30.3,15.6,29.3
Cc1ccsc1-c1cc(-c2ccc(Cl)o2)cc(-c2cccnc2)n1,21.4,inactive,57.2,25.5,5.81,30.8,> 50,12.3,> 50
Cc1ccc(-c2cc(-c3ccoc3)cc(-c3ccc(Cl)s3)n2)cc1,0,inactive,50.3,53.6,5.34,25.3,1.17,17.9,28.7
Clc1cccc(-c2cc(-c3ccc(Cl)o3)cc(-c3ccc(Cl)s3)n2)c1,13.3,inactive,53.8,40.7,15.1,21.6,> 50,19.6,25.2
Cc1cccc(-c2cc(-c3ccoc3)cc(-c3ccc(Cl)s3)n2)c1,2.6,inactive,50.2,37.6,3.99,20.3,0.88,13.7,23.6
Cc1ccsc1-c1cc(-c2ccco2)cc(-c2ccc(Cl)cc2)n1,1,inactive,56.3,17.8,0.89,26.7,0.71,20.7,24.5
COc1cc([C@@H]2c3cc4c(cc3[C@@H](O[C@@H]3O[C@@H]5CO[C@@H](C)O[C@H]5[C@H](O)[C@H]3O)[C@H]3COC(=O)[C@H]23)OCO4)cc(OC)c1O [ETOPOSIDE],,,,28.9,1.89,1.3,1.09,2.41,1.29
Clc1ccc(-c2cc(-c3ccoc3)cc(-c3ccccn3)n2)s1,3.1,inactive,49.6,38.9,3.36,20.5,1.27,20,21.6
Clc1ccc(-c2cc(-c3ccoc3)cc(-c3ccco3)n2)s1,9.6,inactive,49.1,48.6,4.74,17.2,1.28,16.2,22.7
Cc1ccsc1-c1cc(-c2ccoc2)cc(-c2ccc(Cl)cc2)n1,85.9,10.6%,33.8,8.1,20.3,20.1,2.99,19.6,17.4

# Source: ChEMBL document CHEMBL1157684, “2-Thienyl-4-furyl-6-aryl pyridine derivatives: synthesis, topoisomerase I and II inhibitory activity, cytotoxicity, and structure-activity relationship study” (Bioorg Med Chem, 2010)
